Lmaj promast = Leishmania major promastigote growth inhibition. 200,000 tested, 9% active. AID 1063. inhibition, % at 10 µM. Leishmania major promastigotes, resazurin fluorescence viability;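 also: promastigotes grown with compound for 44 hours at 28 °C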
Diaph act CS = activates diaphorase or chemically reduces, flagging diaphorase assay artifacts; Diaphorase/resazurin coupled assay, resorufin fluorescence, 16 min; active compounds read high; 1 = vehicle wells, 0 = NADH-free wells; activation factor at 20 µM; 190,000 tested, 0.005% active;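 active = diaphorase activity raised at least twofold by the compound at 20 µM; inactive = activation factor below 2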
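Assay system: bacterial diaphorase enzyme (C. kluyveri) / Input: enzyme 0.07 U/mL final / Medium: 50 mM HEPES pH 7.4 with 4.542 mM MgCl2, 0.005% Tween 20 / Doses: single compound dose of 20 µM, 1% DMSO final / Incubation: 16 min enzyme reaction, ambient temperature / Signal: fluorescence, excitation 544 nm and emission 590 nm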
G6PDH counter = L. mesenteroides G6PDH inhibition counter-screen; Purified L. mesenteroides G6PDH, diaphorase/resazurin coupled fluorescence, 45 min; inhibition, % at 5 µM; 200,000 tested, 0.12% active
WT yeast gro inh = growth inhibition of WT yeast, mitochondrial fusion screen. mitochondrial fusion phenotypic screen, WT strain. inhibition, % at 10 µM. 190,000 tested, 2.1% active. AID 1362; in the data active = inhibition above about 58%; tested in S. cerevisiae
Diaphorase inh = inhibits diaphorase or chemically oxidizes, flagging diaphorase assay artifacts; diaphorase resazurin-to-resorufin fluorescence, NADH, 16 min; bacterial (C. kluyveri) enzyme, not human; inhibition, % at 20 µM; 190,000 tested, 0.69% active; AID 1217;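 active = primary screen inhibition at 20 µM above a set limit, cut at about 50% in these data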
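Detection: fluorescence of resorufin formed from resazurin, Ex 544/Em 590 nm; test system: Clostridium kluyveri diaphorase enzyme; amount: 0.14 U/mL diaphorase, enzyme working solution; times: 16-min room-temperature incubation before reading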
A number is an active result; i = inactive. An excerpt weighted towards active compounds, which were near 11% of everything screened. Rule as the data show it, unless noted: active = inhibition above about 50%; inactive = the rest.

SMILES	Lmaj promast	Diaph act CS	G6PDH counter	WT yeast gro inh	Diaphorase inh
c1ccc(Nc2nc(N3CCOCC3)nc(N3CCOCC3)n2)cc1	i	i	i	i	i
CCCC(c1nnnn1Cc1ccco1)N1CCC(C(N)=O)CC1 (configuration not stated)	i	i	i	i	i
Cc1ccc2[nH]c(=O)c(CN(CC3COCCO3)C(=O)Nc3ccccc3F)cc2c1 (configuration not stated)	i	i	i	i	i
Cn1c(=O)n(C)c2cc(/C=N/n3cnnc3)ccc21	i	i	i	i	i
COc1cccc(NC(=S)N(CCCN2CCOCC2)C(C)c2cc3ccccc3o2)c1 (configuration not stated)	97	i	i	i	i
c1ccc(CN2CCC(Nc3nc(-c4cccs4)nc4ccccc34)CC2)cc1	100.3	i	i	i	i
O=C(COc1ccc(Br)cc1)N/N=C1/SCC(=O)N1Cc1ccco1	i	i	i	i	i
COc1ccc(C(=O)NCc2nnc(SCC(=O)N3CCc4ccccc43)n2Cc2ccccc2)cc1	64	i	i	i	i
NS(=O)(=O)c1ccc(CNC(=O)c2csc3c2CCCC3)cc1	i	i	i	i	85
C/C(=N\NC(=O)C1CC1(c1ccccc1)c1ccccc1)c1cccc([N+](=O)[O-])c1 (configuration not stated)	59.7	i	i	i	i
Cc1ccc(Nc2ccc(S(=O)(=O)N3CCOCC3)cc2[N+](=O)[O-])cc1C	i	i	i	i	i
COCCOC(=O)C1=C(C)NC(C)=C(C(=O)OC(C)C)C1c1cccc([N+](=O)[O-])c1 (configuration not stated)	66	i	i	i	i
O=C1C(Cl)=C(Nc2ccccc2)C(=O)c2ccccc21	i	i	i	i	i
COc1ccc(C(=O)/C=C/Nc2ccc(S(=O)(=O)Nc3nc(C)cc(C)n3)cc2)cc1OC	i	i	i	i	i
Cc1ccccc1NC(=S)Nc1cccc2cnccc12	i	i	i	i	52
COC(=O)c1c(NC(=O)c2nc3ccccc3s2)sc2c1CC(C)(C)NC2(C)C	87.3	i	i	82.7	i
Cc1ccccc1Nc1nnc(SCC(=O)NC(=O)Nc2ccc3c(c2)OCCO3)s1	60	i	i	i	i
COc1ccc(/C=N/NC(=O)c2cc(C34CC5CC(CC(C5)C3)C4)[nH]n2)cc1OC	i	i	i	i	i
O=C(Nc1ccc(S(=O)(=O)Nc2ncccn2)cc1)c1ccc(Br)s1	i	i	i	i	i
Cc1c(C(=O)NC(C)C)c(-c2ccccc2)nn1-c1ccccc1	i	i	i	i	i
COc1ccc2c(c1)c(=O)c(C(=O)c1ccccc1)cn2Cc1ccc(C)cc1	51.7	i	i	i	i
CC1CCC2(CC1)NC(=O)N(Cc1cccc(C(F)(F)F)c1)C2=O (configuration not stated)	100	i	i	i	i
CCCN1C(=O)c2ccccc2NC1c1ccc(C)cc1 (configuration not stated)	i	i	i	i	i
COCCc1ccc(OCC(O)CNC(C)C)cc1 (configuration not stated)	i	i	i	i	i
Cc1ccccc1NC(=O)C1CC(=O)N(c2ccc3c4c(cccc24)CC3)C1 (configuration not stated)	i	i	i	i	i
SMILES	Lmaj promast	Diaph act CS	G6PDH counter	WT yeast gro inh	Diaphorase inh
Cc1ccc(OCCOCCn2ccnc2)c(Br)c1	91.5	i	i	i	i
Cc1nnc(Sc2cc(NCCO)c([N+](=O)[O-])c3nonc23)s1	i	i	i	i	i
O=C1N=c2ccccc2=C1c1c(O)n(-c2cccc(F)c2)[nH]c1=O	61	i	i	i	i
O=C(/C=C/c1ccccc1)NCCSCc1ccc(Cl)cc1	i	i	i	i	i
Cc1cc(-c2n[nH]c(=S)n2/N=C/c2cccc([N+](=O)[O-])c2)n[nH]1	51	i	i	i	62
O=C(O)CCCN=CC1=C(O)CNC1=O	i	i	i	i	i
CCC(=O)N1CCN(c2ccc(NC(=O)c3ccc([N+](=O)[O-])o3)cc2)CC1	100	i	i	i	i
O=C(NC1CCCCC1)N1CCCC(CNS(=O)(=O)Cc2ccccc2)C1 (configuration not stated)	i	i	i	i	i
Cc1cccc(NC(=O)C2CC(=O)N(c3ccccc3)C2)c1C (configuration not stated)	i	i	i	i	i
